Among the data in ChEMBL document CHEMBL1144352, “Effects of flavonoids on cell proliferation and caspase activation in a human colonic cell line HT29: an SAR study” (2005) are Activity and Caspase induction values, retold here.

Format in all cases: functional
Test [1] concerns HT-29. The test can be described thus: Antiproliferative effect against human colonic cell line (HT-29) after 6 hr at a concentration of 50 uM. In a few lines: (§1)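 HT-29 cells plated at 15 000/well in DMEM with 5% fetal calf serum for 24 h, then medium replaced with fresh medium containing compound at 50 µM plus 200 µM sodium ascorbate. After incubation, neutral red (50 µg/mL) uptake for 2 h, formaldehyde/CaCl2 fixation, ethanol:acetic acid extraction, OD 550 nm. Result as % of control cells, mean ± SD, n > 18 wells, ≥4 experiments.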

The test system of test [2] is HT-29. The test is described as follows: Antiproliferative effect against human colonic cell line (HT-29) after 24 hr at a concentration of 50 uM. In a few lines: as §1
Test [3] concerns HT-29. The test can be described thus: Caspase 3/7 activity is expressed as ratio of caspase activation in treated human colonic cell line (HT-29) to that of untreated control cells after 5 hr. In a few lines: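 Caspase 3/7 measured with ApopOne kit. HT-29 cells were seeded at 15 000/well and exposed to test molecule for 5 h. Reagent containing caspase substrate and lysis buffer was then added, followed by 45 min at 37 °C. Fluorescence read at excitation 485 nm and emission 538 nm. Reported as ratio of treated to untreated control, mean of duplicate wells on one plate.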

As to `COc1ccc(-c2cc(=O)c3c(OC)c(OC)c(OC)cc3o2)cc1O`, the Activity in the test with HT-29 [1] amounted to 95.4; in the test on HT-29 [2] it was 102.1.
Take `Cc1c(O)cc2oc(-c3ccccc3)cc(=O)c2c1O`: the Activity in the test with HT-29 [1] amounted to 104; in the test on HT-29 [2], 101.
Taken in the same sequence, the figures for `CC(C)=CCc1c(O)cc2oc(-c3ccccc3)cc(=O)c2c1O` were 87.9 and 87.9.
Taken in the same sequence, the figures for `O=c1cc(-c2ccccc2)oc2cc(OCc3ccccc3)cc(O)c12` were 96.6 and 87.1.
For `O=c1cc(-c2ccccc2)oc2cc(O)c(Cc3ccccc3)c(O)c12` the same measures were 65.3 and 57.6.
As for `O=c1cc(-c2ccccc2)oc2c(Cc3ccccc3)c(O)cc(O)c12`, the Activity turned out to be 103.2 in the test with HT-29 [1] and 97.4 in the test with HT-29 [2].
Consider `CC(C)=CCc1c(O)cc(O)c2c(=O)cc(-c3ccccc3)oc12`, for which the Caspase induction in the test with HT-29 [3] worked out at 0.9. The Activity in the test with HT-29 [1] came to 86.3; with HT-29 [2] it was 75.5.
Take `COc1cc(O)cc2oc(-c3ccccc3)cc(=O)c12`: the Activity with HT-29 [1] came to 104.7; in the test on HT-29 [2], 107.6.
For the compound `C=CC(C)(C)c1c(O)cc(O)c2c(=O)c(O)c(-c3ccccc3)oc12`, the Caspase induction in the test with HT-29 [3] is 1.1. For the same compound, the Activity is reported as 76.7 in the test on HT-29 [1] and 63 in the test on HT-29 [2].
For the compound `COc1cc(-c2oc3cc(O)cc(O)c3c(=O)c2OC)cc(OC)c1OC`, the Activity with HT-29 [1] is recorded as 101.9; in the test on HT-29 [2], 101.8.
Taken in the same sequence, the figures for `COc1ccc(C(=O)/C=C(\O)c2ccc(O)cc2O)cc1` were 96.2 and 96.6.
Take `C=CC(C)(C)c1c(O)cc(O)c2c(=O)cc(-c3ccccc3)oc12`: in the test on HT-29 [3], the Caspase induction is on record as 1.1. Besides, the Activity in the test with HT-29 [1] is on record as 76.7; with HT-29 [2], 57.7.
Taken in the same sequence, the figures for `CC(C)=CCC/C(C)=C/COc1cc(O)c2c(=O)cc(-c3ccccc3)oc2c1` were 1.2, 90.4 and 84.3.
Consider `C=CC(C)(C)c1c(O)cc2oc(-c3ccccc3)cc(=O)c2c1O`, for which the Activity is 90.4 in the test on HT-29 [1] and 79.1 in the test on HT-29 [2].
Turning to `CC(C)=CCc1c(O)cc(O)c2c(=O)c(O)c(-c3ccc(O)cc3)oc12`, the Caspase induction in the test with HT-29 [3] came to 2.7. The Activity in the test with HT-29 [1] amounted to 78.8; in the test on HT-29 [2], 71.1.
As to `C=CC(C)(CCC=C(C)C)c1c(O)cc(O)c2c(=O)cc(-c3ccccc3)oc12` (configuration not stated), in the test with HT-29 [3], the Caspase induction came out at 8.9. For the same compound, the Activity in the test on HT-29 [1] was 28.4; in the test on HT-29 [2], 28.1.
For `C=CC(C)(C)c1cc(C(=O)/C=C/c2ccccc2)c(O)cc1O` the same measures were 7.3, 35.4 and 15.6.
Consider `COc1c(-c2ccccc2)oc2c(O)c(O)c(CC=C(C)C)c(O)c2c1=O`, for which the Caspase induction in the test with HT-29 [3] is listed as 3.5. Besides, the Activity with HT-29 [1] was 59.8; in the test on HT-29 [2] it was 71.8.
Turning to `CC(C)=CCC/C(C)=C/CC/C(C)=C/COc1cc(O)c2c(=O)cc(-c3ccccc3)oc2c1`, the Activity in the test on HT-29 [1] stood at 87.8; in the test on HT-29 [2], 83.3.
With `C=CC(C)(CC/C=C(\C)CCC=C(C)C)c1c(O)cc(O)c2c(=O)cc(-c3ccccc3)oc12` (configuration not stated), the Caspase induction with HT-29 [3] stood at 6.9. Besides, the Activity with HT-29 [1] is given as 43.3; in the test on HT-29 [2], 24.5.
For `C=CC(C)(C)c1c(O)cc(O)c2c(=O)c(OC)c(-c3ccc(OC)c(OC)c3)oc12` the same measures were 5.2, 8.5 and 4.7.
For `CC(C)=CCC/C(C)=C/Cc1c(O)cc(O)c2c(=O)cc(-c3ccccc3)oc12` the same measures were 9, 18 and 7.6.
Regarding `CC(C)=CCOc1cc(O)cc2oc(-c3ccccc3)cc(=O)c12`, in the test with HT-29 [3], the Caspase induction amounted to 1.4. Moreover, the Activity with HT-29 [1] is 17; in the test on HT-29 [2], 19.4.
Taken in the same sequence, the figures for `CC(C)=CCc1c(O)cc(O)c2c(=O)c(O)c(-c3ccc(O)c(O)c3)oc12` were 1.9, 68 and 67.
In the case of `C=CC(C)(C)c1c(O)cc(O)c2c(=O)c(O)c(-c3ccc(OC)cc3)oc12`, the Activity worked out at 56.4 with HT-29 [1] and 42.1 with HT-29 [2].
With `COc1ccc(-c2oc3cc(O)cc(O)c3c(=O)c2OC)cc1OC`, the Caspase induction with HT-29 [3] is recorded as 1.1. In addition, the Activity in the test on HT-29 [1] is 87.9; in the test on HT-29 [2], 74.2.
For `CC(C)=CCC/C(C)=C/Cc1c(O)cc2oc(-c3ccccc3)cc(=O)c2c1O` the same measures were 1.9, 58.2 and 53.9.
Taken in the same sequence, the figures for `CC(C)=CCc1c(O)c(O)c2oc(-c3ccccc3)cc(=O)c2c1O` were 1.6, 67.4 and 71.7.
In the case of `COc1ccc(-c2oc3cc(O)cc(O)c3c(=O)c2OC)c(OC)c1OC`, the figures for the Activity in the test with HT-29 [1] and with HT-29 [2] were 89.7 and 91.5, respectively.
For `C=CC(C)(C)c1c(O)cc(O)c2c(=O)c(OC)c(-c3ccc(OC)cc3)oc12`, the Caspase induction in the test with HT-29 [3] is given as 8.1. Moreover, the Activity in the test with HT-29 [1] stood at 34.5; with HT-29 [2], 20.1.
For the compound `COc1cc(-c2cc(=O)c3c(OC)c(OC)c(OC)cc3o2)cc(OC)c1OC`, the Activity with HT-29 [1] was determined as 94.2; with HT-29 [2], 100.7.
Taken in the same sequence, the figures for `CC(C)=CCc1c(O)cc(O)c2c(=O)cc(-c3ccc(O)cc3)oc12` were 76.9 and 56.2.
As to `COc1cc(OC)c(-c2oc3cc(O)cc(O)c3c(=O)c2OC)cc1OC`, the values for the Activity in the test with HT-29 [1] and in the test on HT-29 [2] were 90 and 92.5, respectively.
With `C=CC(C)(C)c1c(O)cc(O)c2c(=O)c(OC)c(-c3ccccc3)oc12`, in the test with HT-29 [3], the Caspase induction was 1.3. The Activity with HT-29 [1] was found to be 79.3; in the test on HT-29 [2], 79.4.
Turning to `COc1cc2oc(-c3ccccc3)cc(=O)c2c(O)c1C`, the figures for the Activity with HT-29 [1] and with HT-29 [2] were 92.2 and 83.8, respectively.
For `O=C(/C=C/c1ccc(O)cc1)c1c(O)cc(O)cc1O` [4,2',4',6'-TETRAHYDROXYCHALCONE] the same measures were 102 and 94.1.
For the compound `O=c1cc(-c2ccccc2)oc2cc(O)cc(O)c12` [CHRYSIN], in the test on HT-29 [3], the Caspase induction is given as 0.8. The Activity amounted to 86.6 with HT-29 [1] and 62.8 in the test on HT-29 [2].
With `COc1ccc(-c2oc3cc(O)cc(O)c3c(=O)c2OC)cc1` [ERMANIN], the Caspase induction with HT-29 [3] came to 1.2. Further, the Activity in the test with HT-29 [1] was found to be 92; with HT-29 [2] it was 77.1.
Taken in the same sequence, the figures for `COc1ccc(-c2oc3cc(O)cc(O)c3c(=O)c2O)cc1` [KAEMPFERIDE] were 1, 99.77 and 84.7.
Taken in the same sequence, the figures for `O=c1c(O)c(-c2ccc(O)cc2)oc2cc(O)cc(O)c12` [KAEMPFEROL] were 1.8, 92 and 89.6.
Turning to `O=C1C[C@@H](c2ccc(O)cc2)Oc2cc(O)cc(O)c21` [NARINGENIN], the results for the Activity with HT-29 [1] and in the test on HT-29 [2] were 102.2 and 94.8, respectively.
On to `O=c1c(O)c(-c2ccc(O)c(O)c2)oc2cc(O)cc(O)c12` [QUERCETIN], for which the Caspase induction in the test with HT-29 [3] stood at 1. Further, the Activity worked out at 61.4 with HT-29 [1] and 51.3 in the test on HT-29 [2].
